Experimental data taken from ChEMBL document CHEMBL5724801, “EUbOPEN Chemogenomics Library - Multiplex” (2024).
Where “and” joins values, the source holds several entries; their conditions need not be identical. Equal entries are not always repeated.

Experiments:
U2OS = experiment: Multiplex assay against U2OS; format: toxicity, cell-based; settings: human
Summary of the method: (§1)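 Cells stained live at seeding with Hoechst33342, BioTracker Green Microtubule Cytoskeleton Dye, MitoTracker Red and Annexin V Alexa Fluor 680 were imaged on a CQ1 microscope at 37°C and 5% CO2 after compound addition. Their classification by CellPathfinder machine-learning gating ran from Hoechst high-intensity objects versus normal cells, to healthy, pyknosed or fragmented nuclei among normal cells, to mitotic or apoptotic among pyknosed cells. Tubulin, mitochondrial-mass and membrane-permeability phenotypes are per cents of healthy-nucleus cells.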

Fibroblast = experiment: Multiplex assay against human fibroblast; format: toxicity, cell-based; summary of the method: as §1
[1] = 12 h, 1 µM, compound concentration 1 uM
[2] = 12 h, 10 µM, compound concentration 10 uM
[3] = 24 h, 1 µM, compound concentration 1 uM
[4] = 24 h, 10 µM, compound concentration 10 uM
[5] = 48 h, 1 µM, compound concentration 1 uM
[6] = 48 h, 10 µM, compound concentration 10 uM

Cc1ccc(/C(=C\CN2CCCC2)c2ccccn2)cc1 [TRIPROLIDINE]
Population Apoptotic (%) (U2OS; [1]): 85% | Population Fragmented Nuclei (%) (U2OS; [1]): 29% and 18% | Population Healthy Nuclei (%) (U2OS; [1]): 61% and 70% | Population Hoechst High Intensity Objects (%) (U2OS; [1]): 2% and 3% | Population Membrane Permeable-Phenotype (%) (U2OS; [1]): 4% and 6% | Population Mitochondria Different-Phenotype (%) (U2OS; [1]): 2% and 1% | Population Mitotic Cells (%) (U2OS; [1]): 15% and 14% | Population Normal (%) (U2OS; [1]): 97% and 96% | Population Pyknosed Nuclei (%) (U2OS; [1]): 8% and 11% | Population Tubulin-Different-Phenotype (%) (U2OS; [1]): 1% and 5% | Total Cell Count (U2OS; [1]): 244 and 126 | Population Apoptotic (%) (U2OS; [2]): 87% and 75% | Population Fragmented Nuclei (%) (U2OS; [2]): 25% and 15% | Population Healthy Nuclei (%) (U2OS; [2]): 64% and 77% | Population Hoechst High Intensity Objects (%) (U2OS; [2]): 3% and 0% | Population Membrane Permeable-Phenotype (%) (U2OS; [2]): 29% and 14% | Population Mitochondria Different-Phenotype (%) (U2OS; [2]): 23% and 18% | Population Mitotic Cells (%) (U2OS; [2]): 12% and 25% | Population Normal (%) (U2OS; [2]): 96% and 99% | Population Pyknosed Nuclei (%) (U2OS; [2]): 9% and 7% | Population Tubulin-Different-Phenotype (%) (U2OS; [2]): 24% and 15% | Total Cell Count (U2OS; [2]): 264 and 114 | Population Apoptotic (%) (U2OS; [3]): 89% and 81% | Population Fragmented Nuclei (%) (U2OS; [3]): 23% and 20% | Population Healthy Nuclei (%) (U2OS; [3]): 66% and 68% | Population Hoechst High Intensity Objects (%) (U2OS; [3]): 1% and 4% | Population Membrane Permeable-Phenotype (%) (U2OS; [3]): 4% and 9% | Population Mitochondria Different-Phenotype (%) (U2OS; [3]): 3% and 6% | Population Mitotic Cells (%) (U2OS; [3]): 10% and 18% | Population Normal (%) (U2OS; [3]): 98% and 96% | Population Pyknosed Nuclei (%) (U2OS; [3]): 9% and 11% | Population Tubulin-Different-Phenotype (%) (U2OS; [3]): 2% and 5% | Total Cell Count (U2OS; [3]): 297 and 150 | Population Apoptotic (%) (U2OS; [4]): 75% and 78% | Population Fragmented Nuclei (%) (U2OS; [4]): 27% and 19% | Population Healthy Nuclei (%) (U2OS; [4]): 62% and 70% | Population Hoechst High Intensity Objects (%) (U2OS; [4]): 2% and 1% | Population Membrane Permeable-Phenotype (%) (U2OS; [4]): 12% and 11% | Population Mitochondria Different-Phenotype (%) (U2OS; [4]): 15% and 13% | Population Mitotic Cells (%) (U2OS; [4]): 24% and 21% | Population Normal (%) (U2OS; [4]): 97% and 98% | Population Pyknosed Nuclei (%) (U2OS; [4]): 10% and 9% | Population Tubulin-Different-Phenotype (%) (U2OS; [4]): 8% and 6% | Total Cell Count (U2OS; [4]): 320 and 149 | Population Apoptotic (%) (U2OS; [5]): 86% and 76% | Population Fragmented Nuclei (%) (U2OS; [5]): 17% | Population Healthy Nuclei (%) (U2OS; [5]): 73% and 75% | Population Hoechst High Intensity Objects (%) (U2OS; [5]): 2% and 3% | Population Membrane Permeable-Phenotype (%) (U2OS; [5]): 3% and 5% | Population Mitochondria Different-Phenotype (%) (U2OS; [5]): 3% | Population Mitotic Cells (%) (U2OS; [5]): 13% and 23% | Population Normal (%) (U2OS; [5]): 97% and 96% | Population Pyknosed Nuclei (%) (U2OS; [5]): 9% and 6% | Population Tubulin-Different-Phenotype (%) (U2OS; [5]): 3% and 4% | Total Cell Count (U2OS; [5]): 398 and 209 | Population Apoptotic (%) (U2OS; [6]): 86% and 89% | Population Fragmented Nuclei (%) (U2OS; [6]): 24% and 15% | Population Healthy Nuclei (%) (U2OS; [6]): 65% and 74% | Population Hoechst High Intensity Objects (%) (U2OS; [6]): 2% and 4% | Population Membrane Permeable-Phenotype (%) (U2OS; [6]): 11% and 9% | Population Mitochondria Different-Phenotype (%) (U2OS; [6]): 8% | Population Mitotic Cells (%) (U2OS; [6]): 13% and 10% | Population Normal (%) (U2OS; [6]): 97% and 95% | Population Pyknosed Nuclei (%) (U2OS; [6]): 9% | Population Tubulin-Different-Phenotype (%) (U2OS; [6]): 7% and 6% | Total Cell Count (U2OS; [6]): 453 and 203 | Population Apoptotic (%) (Fibroblast; [1]): 52% and 41% | Population Fragmented Nuclei (%) (Fibroblast; [1]): 17% and 28% | Population Healthy Nuclei (%) (Fibroblast; [1]): 64% and 45% | Population Hoechst High Intensity Objects (%) (Fibroblast; [1]): 3% and 4% | Population Membrane Permeable-Phenotype (%) (Fibroblast; [1]): 0% and 1% | Population Mitochondria Different-Phenotype (%) (Fibroblast; [1]): 9% | Population Mitotic Cells (%) (Fibroblast; [1]): 47% and 58% | Population Normal (%) (Fibroblast; [1]): 96% and 95% | Population Pyknosed Nuclei (%) (Fibroblast; [1]): 18% and 25% | Population Tubulin-Different-Phenotype (%) (Fibroblast; [1]): 29% and 60% | Total Cell Count (Fibroblast; [1]): 119 and 127 | Population Apoptotic (%) (Fibroblast; [2]): 57% and 50% | Population Fragmented Nuclei (%) (Fibroblast; [2]): 14% and 26% | Population Healthy Nuclei (%) (Fibroblast; [2]): 64% and 52% | Population Hoechst High Intensity Objects (%) (Fibroblast; [2]): 2% | Population Membrane Permeable-Phenotype (%) (Fibroblast; [2]): 0% and 9% | Population Mitochondria Different-Phenotype (%) (Fibroblast; [2]): 5% and 9% | Population Mitotic Cells (%) (Fibroblast; [2]): 42% and 50% | Population Normal (%) (Fibroblast; [2]): 97% | Population Pyknosed Nuclei (%) (Fibroblast; [2]): 20% and 21% | Population Tubulin-Different-Phenotype (%) (Fibroblast; [2]): 44% and 59% | Total Cell Count (Fibroblast; [2]): 139 and 141 | Population Apoptotic (%) (Fibroblast; [3]): 43% and 46% | Population Fragmented Nuclei (%) (Fibroblast; [3]): 17% and 29% | Population Healthy Nuclei (%) (Fibroblast; [3]): 69% and 43% | Population Hoechst High Intensity Objects (%) (Fibroblast; [3]): 4% and 9% | Population Membrane Permeable-Phenotype (%) (Fibroblast; [3]): 1% and 6% | Population Mitochondria Different-Phenotype (%) (Fibroblast; [3]): 3% and 6% | Population Mitotic Cells (%) (Fibroblast; [3]): 56% and 53% | Population Normal (%) (Fibroblast; [3]): 95% and 90% | Population Pyknosed Nuclei (%) (Fibroblast; [3]): 13% and 27% | Population Tubulin-Different-Phenotype (%) (Fibroblast; [3]): 23% and 64% | Total Cell Count (Fibroblast; [3]): 128 and 121
